{"source": "ChEMBL document CHEMBL4480426", "about": "“Novel multi-target directed ligands based on annelated xanthine scaffold with aromatic substituents acting on adenosine receptor and monoamine oxidase B. Synthesis, in vitro and in silico studies” (Bioorg Med Chem, 2019)", "key": {"Adenosine receptor A1": {"molecular_target": "T1, Adenosine receptor A1 (Homo sapiens, UniProt P30542)", "T1 sequence (P30542 whole entry)": "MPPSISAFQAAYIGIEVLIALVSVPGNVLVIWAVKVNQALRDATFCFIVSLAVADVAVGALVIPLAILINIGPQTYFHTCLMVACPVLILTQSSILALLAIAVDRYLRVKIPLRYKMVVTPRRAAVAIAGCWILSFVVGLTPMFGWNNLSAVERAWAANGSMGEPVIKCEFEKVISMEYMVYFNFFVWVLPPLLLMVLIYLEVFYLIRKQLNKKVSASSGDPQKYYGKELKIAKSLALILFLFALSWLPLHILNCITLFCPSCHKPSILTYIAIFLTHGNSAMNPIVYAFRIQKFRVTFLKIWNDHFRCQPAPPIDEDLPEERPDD", "test": "Displacement of [3H]CCPA from recombinant human adenosine A1 receptor expressed in CHO cells", "format": "cell-based"}, "[1]": {"molecular_target": "T2, Adenosine receptor A1 (Homo sapiens) (UniProt P30542)", "T2 sequence (whole entry)": "T1 sequence (P30542 whole entry)", "test": "Displacement of [3H]CCPA from recombinant human adenosine A1 receptor expressed in CHO cells at 1 uM relative to control", "format": "cell-based", "summary_of_the_method": "(§1)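 Purchased membranes of CHO cells expressing human A1 ([3H]CCPA) or human A3 ([3H]PSB-11). A single high compound concentration is screened first; for potent compounds, full inhibition curves spanning 3 orders of magnitude. At least three independent experiments.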"}, "Adenosine receptor A2a": {"molecular_target": "Adenosine receptor A2a (Homo sapiens, UniProt P29274)", "sequence (P29274 whole entry)": "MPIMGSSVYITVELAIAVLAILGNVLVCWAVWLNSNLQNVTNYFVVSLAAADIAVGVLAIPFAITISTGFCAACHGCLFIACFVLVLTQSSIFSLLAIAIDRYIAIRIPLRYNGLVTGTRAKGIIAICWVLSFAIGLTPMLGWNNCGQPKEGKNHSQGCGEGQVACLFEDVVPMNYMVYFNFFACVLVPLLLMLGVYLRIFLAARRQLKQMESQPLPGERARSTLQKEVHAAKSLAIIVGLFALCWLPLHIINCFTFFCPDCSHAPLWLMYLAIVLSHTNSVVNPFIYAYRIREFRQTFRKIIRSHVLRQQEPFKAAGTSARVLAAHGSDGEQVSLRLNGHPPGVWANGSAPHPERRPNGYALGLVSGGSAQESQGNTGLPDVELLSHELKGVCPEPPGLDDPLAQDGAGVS", "test": "Displacement of [3H]MSX2 from recombinant human adenosine A2a receptor expressed in HEK293 cells", "format": "cell-based"}, "Adenosine receptor A2b": {"molecular_target": "T3, Adenosine receptor A2b (Homo sapiens, UniProt P29275)", "T3 sequence (P29275 whole entry)": "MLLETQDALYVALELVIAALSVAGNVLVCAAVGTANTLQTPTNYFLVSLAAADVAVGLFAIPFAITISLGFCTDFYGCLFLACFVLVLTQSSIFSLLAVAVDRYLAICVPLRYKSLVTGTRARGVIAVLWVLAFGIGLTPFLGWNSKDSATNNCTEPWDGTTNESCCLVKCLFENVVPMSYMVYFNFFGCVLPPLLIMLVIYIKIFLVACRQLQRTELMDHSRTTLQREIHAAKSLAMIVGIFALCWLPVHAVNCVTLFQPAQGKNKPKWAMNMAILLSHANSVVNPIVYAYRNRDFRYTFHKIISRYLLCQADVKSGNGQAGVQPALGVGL", "test": "Displacement of [3H]PSB603 from recombinant human adenosine A2b receptor expressed in HEK293 cells", "format": "cell-based"}, "[2]": {"molecular_target": "T4, Adenosine receptor A2b (Homo sapiens) (UniProt P29275)", "T4 sequence (whole entry)": "T3 sequence (P29275 whole entry)", "test": "Displacement of [3H]PSB603 from recombinant human adenosine A2b receptor expressed in HEK293 cells at 1 uM relative to control", "format": "cell-based", "summary_of_the_method": "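Purchased membranes of HEK cells expressing human A2A ([3H]MSX-2) or human A2B ([3H]PSB-603). A single high compound concentration is screened first; for potent compounds, full inhibition curves spanning 3 orders of magnitude. At least three independent experiments.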"}, "[3]": {"molecular_target": "T5, Adenosine receptor A3 (Homo sapiens) (UniProt P0DMS8)", "T5 sequence (whole entry)": "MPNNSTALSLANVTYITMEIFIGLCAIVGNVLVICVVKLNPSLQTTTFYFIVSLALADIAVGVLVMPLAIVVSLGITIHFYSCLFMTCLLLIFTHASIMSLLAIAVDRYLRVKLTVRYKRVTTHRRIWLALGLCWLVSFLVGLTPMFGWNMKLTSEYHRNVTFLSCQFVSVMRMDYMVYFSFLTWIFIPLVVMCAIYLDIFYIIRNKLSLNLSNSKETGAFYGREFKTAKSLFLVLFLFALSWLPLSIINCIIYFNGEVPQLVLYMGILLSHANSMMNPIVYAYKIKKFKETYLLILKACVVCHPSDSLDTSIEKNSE", "test": "Displacement of [3H]PSB11 from recombinant human adenosine A3 receptor expressed in CHO cells at 1 uM relative to control", "format": "cell-based", "summary_of_the_method": "as §1"}, "[4]": {"molecular_target": "T6, Amine oxidase [flavin-containing] B (Homo sapiens, UniProt P27338)", "T6 sequence (P27338 whole entry)": "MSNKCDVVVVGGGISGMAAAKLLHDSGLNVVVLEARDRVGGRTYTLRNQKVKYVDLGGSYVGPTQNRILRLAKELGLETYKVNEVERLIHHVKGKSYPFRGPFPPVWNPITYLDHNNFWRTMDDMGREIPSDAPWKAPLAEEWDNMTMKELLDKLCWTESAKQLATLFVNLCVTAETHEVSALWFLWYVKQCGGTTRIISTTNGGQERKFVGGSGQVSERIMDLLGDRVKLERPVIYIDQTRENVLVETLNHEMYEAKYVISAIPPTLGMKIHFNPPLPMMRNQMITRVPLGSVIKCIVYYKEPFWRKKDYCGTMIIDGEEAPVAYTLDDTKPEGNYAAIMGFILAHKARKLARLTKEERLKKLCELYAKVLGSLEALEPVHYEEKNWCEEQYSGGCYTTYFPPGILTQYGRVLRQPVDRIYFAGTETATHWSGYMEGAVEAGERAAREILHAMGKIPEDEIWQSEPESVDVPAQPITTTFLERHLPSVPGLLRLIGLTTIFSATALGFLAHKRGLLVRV", "test": "Inhibition of recombinant human MAOB expressed in baculovirus infected BTI insect cells using p-tyramine as substrate preincubated for 30 mins followed by substrate addition and measured over 45 mins by horseradish peroxidase-Amplex Red-coupled fluorometric assay", "summary_of_the_method": "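Human recombinant MAO-A or MAO-B enzyme. Activity detected fluorometrically with the Amplex Red monoamine oxidase assay.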"}, "HepG2": {"test_system": "HepG2", "test": "Hepatotoxicity against human HepG2 cells assessed as reduction in cell viability at 0.5 to 1 uM measured after 72 hrs by CellTiter96 Aqueous non-radioactive cell proliferation assay", "format": "toxicity, cell-based", "conditions": "hepg2, 72 h", "summary_of_the_method": "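HepG2 cells seeded at 1.5×10^4 cells/well in MEM with 4.5 g/L glucose and 10% FBS, grown 24 h at 37 °C, 5% CO2. Compounds diluted in the same medium and applied for 72 h. CellTiter 96 AQueous reagent then added for 2 h, absorbance read at 490 nm. One-way ANOVA with Bonferroni post test.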"}, "[5]": {"test": "Solubility of the compound in MEM media at 10 to 100 uM", "format": "physicochemical"}, "[6]": {"test": "Antioxidant activity assessed as increase in total ferric ion reducing activity at 1000 uM using FeCl3.6H2O and TPTZ incubated for 10 mins under dark condition by FRAP assay relative to control", "format": "functional", "design": "scale not given: the % may be the effect or the level left", "summary_of_the_method": "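FRAP reagent made by mixing 10 parts 300 mM acetate buffer pH 3.6, 1 part 10 mM TPTZ in 40 mM HCl and 1 part 20 mM FeCl3·6H2O. Reagent mixed with compound solution, 10 min at room temperature in the dark. Ferrous-TPTZ complex read at 593 nm. Result is absorbance increase versus solvent sample. FeSO4·7H2O standard curve, 37.5–1200 μM.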"}, "Brain": {"test_system": "Brain", "test": "Antioxidant activity in rat brain homogenate assessed as inhibition of FeCl2/ascorbic acid-induced lipid peroxidation by measuring reduction in TBARS level at 1000 uM preincubated for 5 mins followed by FeCl2/ascorbic acid addition and measured after 30 mins relative to control", "format": "functional, tissue-based", "design": "scale not given: the % may be the effect or the level left", "summary_of_the_method": "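Rat brain homogenate in 0.9% saline, 10 mg tissue/ml, preincubated 5 min at 37 °C with compound or vehicle. Peroxidation started with 0.5 mM FeCl2 plus 2 mM ascorbic acid (added-solution concentrations). After 30 min, stopped with 0.2% BHT. Thiobarbituric acid reagent added, heated 15 min in boiling water, TBARS extracted into n-butanol and read at 532 nm. Carvedilol as reference.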"}}, "data": [{"smiles": "Cn1c(=O)c2c(nc3n2CCCCN3Cc2ccc(Cl)c(Cl)c2)n(C)c1=O", "values": [{"measurement": "Ki", "setting": "Adenosine receptor A1", "value": "> 1", "unit": "µM"}, {"measurement": "inhibition", "setting": "[1]", "value": 21, "unit": "%"}, {"measurement": "Ki", "setting": "Adenosine receptor A2a", "value": "> 1", "unit": "µM"}, {"measurement": "Ki", "setting": "Adenosine receptor A2b", "value": "> 1", "unit": "µM"}, {"measurement": "inhibition", "setting": "[2]", "value": 40, "unit": "%"}, {"measurement": "inhibition", "setting": "[3]", "value": 26, "unit": "%"}, {"measurement": "IC50", "setting": "[4]", "value": 0.083, "unit": "µM"}, {"measurement": "Activity", "setting": "HepG2", "value": "Toxic"}, {"measurement": "solubility", "setting": "[5]", "value": "Insoluble"}, {"measurement": "Activity", "setting": "[6]", "value": 0.59, "unit": "%"}, {"measurement": "Activity", "setting": "Brain", "value": 16.6, "unit": "%"}]}]}
